As a reminder, the MIC is the lowest concentration that inhibits growth of the organism.

≈ marks a conversion by molar mass, not a printed value.

The record followed here is ChEMBL document CHEMBL1275547, “KHM-1, a novel plasmid-mediated metallo-beta-lactamase from a Citrobacter freundii clinical isolate” (2008).

Assay type in all cases: functional
For experiment [1], the system named is Escherichia coli. Put plainly: Antibacterial activity against Escherichia coli K-12 W1895 transconjugant harboring pCF243 by microdilution method in presence of clavulanic acid. The gist of the method:
(§1)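 Broth microdilution MICs of β-lactams. Clavulanic acid was tested combined with ticarcillin at a fixed 15:1 ticarcillin:clavulanic acid ratio.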
A general note: Dilution methods test growth across graded concentrations, often in twofold steps.

Experiment [2] relates to Escherichia coli. Kind of experiment: Antibacterial activity against Escherichia coli JM109 harboring recombinant pKHM-1 by microdilution method.
For experiment [3], the system named is Escherichia coli. Put plainly: Antibacterial activity against Escherichia coli K-12 W1895 transconjugant harboring pCF243 by microdilution method.
Experiment [4] deals with Escherichia coli. Put plainly: Antibacterial activity against Escherichia coli JM109 by microdilution method in presence of clavulanic acid. The gist of the method: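 Broth microdilution susceptibility of E. coli JM109, the host strain for pHSG396-based recombinant plasmids. Ticarcillin was tested with clavulanic acid at a fixed ticarcillin:clavulanic acid ratio of 15:1.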

Experiment [5] has as its system Escherichia coli. Kind of experiment: Antibacterial activity against Escherichia coli JM109 by microdilution method. The essentials: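 Microdilution β-lactam susceptibility in E. coli JM109, the host strain for recombinant plasmids such as the pHSG396-based blaKHM-1 clone.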
The subject of experiment [6] is Citrobacter freundii. Kind of experiment: Antibacterial activity against Citrobacter freundii KHM243 clinical isolate by microdilution method in presence of clavulanic acid. The essentials:
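Broth microdilution MICs of β-lactams against the C. freundii KHM243 urinary isolate. Clavulanic acid was combined with ticarcillin at a fixed 15:1 ticarcillin-to-clavulanate ratio.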

Experiment [7] concerns Escherichia coli. Put plainly: Antibacterial activity against Escherichia coli JM109 harboring recombinant pKHM-1 by microdilution method in presence of clavulanic acid. The essentials: as §1
The test system of experiment [8] is Escherichia coli. Put plainly: Antibacterial activity against Escherichia coli K-12 W1895 by microdilution method. The gist of the method:
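Microdilution β-lactam MICs in E. coli K-12 W1895, the conjugation recipient. Transconjugants carrying the natural blaKHM-1 plasmid were selected on Penassay agar with rifampin (200 μg/ml) and moxalactam (16 μg/ml).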

The test system of experiment [9] is Citrobacter freundii. Kind of experiment: Antibacterial activity against Citrobacter freundii KHM243 clinical isolate by microdilution method.
In experiment [10] the test system is Escherichia coli. Put plainly: Antibacterial activity against Escherichia coli K-12 W1895 by microdilution method in presence of clavulanic acid. The essentials:
as §1

Consider `CC1(C)S[C@@H]2[C@H](NC(=O)[C@H](C(=O)O)c3ccsc3)C(=O)N2[C@H]1C(=O)O` [TICARCILLIN], for which the MIC was over 512 µg/mL in the experiment on Escherichia coli [1]; 512 µg/mL in the experiment with Escherichia coli [2]; over 512 µg/mL with Escherichia coli [3]; 2 µg/mL with Escherichia coli [4]; 2 µg/mL (≈ 5.2 µM) with Escherichia coli [5]; 512 µg/mL in the experiment on Citrobacter freundii [6]. For the same compound, the MIC in the experiment on Escherichia coli [7] was 512 µg/mL; in the experiment with Escherichia coli [8], 2 µg/mL (≈ 5.2 µM); in the experiment on Citrobacter freundii [9] it was over 512 µg/mL; with Escherichia coli [10] it was 4 µg/mL.
